# SIAE inh: inhibitors of human sialic acid acetylesterase SIAE | Q9HAT2 | SIAE FP-Rh probe binding, fluorescence polarization | inhibition, % at 9.66 µM | hit rate 0.69% among 370,000 | AID 1053197;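 active = inhibition above a cutoff: mean of compounds within the control limits plus 3 SD of those, cut at about 17% in these data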
# TCR-CD3 inh: blocks the human TCR-CD3 interaction; TAMRA-labeled TCR probe fluorescence, biochemical; inhibition, % at 9.4 µM; hit rate 0.37% among 360,000; AID 651800;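 also: recombinant mutant TCR 2C K166C tagged with TAMRA read by polarization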
# mABHD4 FP: ABHD4 (mouse) inhibition, primary FP screen; purified mABHD4, FP-Rh probe fluorescence polarization; inhibition, % at 8.92 µM; hit rate 0.54% among 370,000;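 active = inhibition exceeding the mean over every tested compound plus 3 SD, cut at about 30% in these data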
#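 Assay system: wild-type mouse ABHD4 protein; compound: single nominal dose of 8.92 µM, 0.89% DMSO final; schedule: 45 min + 60 min at 25 °C; measured by: FP readout, ex 525 nm / em 598 nm; evaluation: % inhibition of FP-Rh probe binding versus controls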
# PRMT1 inh: inhibitors of human PRMT1; recombinant PRMT1, activity-based probe fluorescence polarization; inhibition, % at 2.79 µM; hit rate 1.3% among 370,000; AID 652257;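 active = inhibition above about 21% made by adding two undisclosed values, limit read from the data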
# HTRA1 inhibitor: HTRA1 (human) protease inhibition; Q92743; AID 504803; inhibition, % at 5.96 µM; recombinant HTRA1, FP-rhodamine activity-based probe, fluorescence polarization; hit rate 0.5% among 340,000; in the data active = inhibition above about 36%
# Target sequence (Q92743 whole entry, looked up): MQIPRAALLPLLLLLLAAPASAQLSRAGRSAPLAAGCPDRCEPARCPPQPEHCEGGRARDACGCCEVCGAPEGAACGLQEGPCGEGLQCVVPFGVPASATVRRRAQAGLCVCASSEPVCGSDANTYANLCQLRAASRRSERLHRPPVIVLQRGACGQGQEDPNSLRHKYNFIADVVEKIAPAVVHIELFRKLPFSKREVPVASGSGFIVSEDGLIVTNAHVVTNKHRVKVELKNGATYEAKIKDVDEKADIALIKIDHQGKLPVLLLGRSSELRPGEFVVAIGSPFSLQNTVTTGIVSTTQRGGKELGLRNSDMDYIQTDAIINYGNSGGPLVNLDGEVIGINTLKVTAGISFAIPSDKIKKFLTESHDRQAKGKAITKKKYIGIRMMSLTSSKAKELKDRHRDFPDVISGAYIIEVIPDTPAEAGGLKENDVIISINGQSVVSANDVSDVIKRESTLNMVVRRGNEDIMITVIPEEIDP
# BSA TAMRA ctr: BSA probe counter-screen for TCR-CD3 inhibitors; TAMRA-labeled BSA probe fluorescence counterscreen; inhibition, % at 9.4 µM; shares compounds with TCR-CD3 inh; hit rate 10% among 1,200; AID 652035; in the data active = inhibition above about 23%
# TCR-CD3 conf: TCR-CD3 interaction inhibition, confirmation. shares compounds with TCR-CD3 inh. inhibition, % at 9.4 µM. hit rate 48% among 1,200. TAMRA-labeled TCR probe fluorescence binding assay
# PRMT1 inh conf: PRMT1 (human) inhibition, FP confirmation. shares compounds with PRMT1 inh. recombinant His-PRMT1, activity-based probe fluorescence polarization. inhibition, % at 2.79 µM. hit rate 42% among 3,300. AID 687036;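 active = mean inhibition across replicates above the hit cutoff derived for the earlier primary screen, cut at about 22% in these data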
# ABHD4 confirm: ABHD4 (mouse) inhibition, FP confirmation | purified mABHD4, FP-Rh probe fluorescence polarization | shares compounds with mABHD4 FP | inhibition, % at 8.92 µM | hit rate 55% among 1,800;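 active = mean inhibition across replicates above the hit cutoff set in the primary screen, cut at about 30% in these data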
# SIAE confirm: human SIAE inhibition, confirmation; shares compounds with SIAE inh; SIAE FP-Rh activity-based probe, fluorescence polarization; inhibition, % at 9.66 µM; hit rate 13% among 2,300; AID 1117263;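 active = mean inhibition of the replicates above the hit cutoff set in the primary screen, cut at about 17% in these data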;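 also: inhibitors lower polarization as more probe stays unbound to SIAE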
# Hits are given with their value; - = inactive; . = not tested or not shown; ! = not active in a repeat. Shown are actives, neighbours in structure and some others; about 2.5% of the full set was active somewhere. Rule as the data show it, unless noted: active = inhibition above about 19%; inactive = the rest.
SMILES,SIAE inh,TCR-CD3 inh,mABHD4 FP,PRMT1 inh,HTRA1 inhibitor,PRMT1 inh conf,others
CN1C(=O)NC(=O)/C(=C/c2ccc([N+](=O)[O-])o2)C1=O,-,20,-,24,.,.,BSA TAMRA ctr=-;TCR-CD3 conf=-
COc1ccc(Cn2c(O)c(/C=N/NC(=O)c3ccccc3O)c(=O)[nH]c2=O)cc1,-,-,30.1,-,-,.,ABHD4 confirm=38.5
O=[N+]([O-])c1ccc(N2CCCCCC2)c2nonc12,-,79,-,89,-,95,BSA TAMRA ctr=103;TCR-CD3 conf=87
Cc1cccc(N2CCc3c2nc2ccccc2c3N)c1,-,-,-,33!,-,-,
Cc1ccc2nc(-c3ccc(CN4CCC(n5c(=O)[nH]c6cc(Cl)ccc65)CC4)cc3)c(-c3ccccc3)nc2c1,-,-,-,-,.,.,
CC(=O)N1Cc2cnnn2-c2ccccc2C1C#N (centres undefined),-,-,-,-,-,.,
NCc1cc(=O)[nH]o1,-,-,-,-,-,.,
Cc1cc(N2CCNC[C@@H]2C)ccc1N1CCN[C@@H](C)C1,-,-,-,-,.,.,
CC(C)(C)Cc1nnc(NC(=O)COc2ccc(Cl)cc2Cl)o1,-,.,-,-,.,.,
Nc1ccc(CCN2CCN(c3cccc(C(F)(F)F)c3)CC2)cc1,-,44,-,-,-,.,BSA TAMRA ctr=-;TCR-CD3 conf=-
O=c1[nH]c2ccccc2n1C1CCN(Cc2ccc(-c3[nH]c4cc5ncnc5cc4nc3-c3ccccc3)cc2)CC1,-,-,-,-,.,.,
CC[C@H](C)[C@@H]1OC(=O)[C@H](C(C)C)N(C)C(=O)[C@H](C(C)C)NC(=O)[C@@H](C)[C@@H](CCCC#CBr)OC(=O)[C@H](C(C)C)N(C)C(=O)C2CCCN2C1=O (some centres undefined),-,.,-,-,.,.,
C=CCn1c(O)c(C(C)=Nc2ccc(N(CC)CC)cc2)c(=O)[nH]c1=O,-,-,38.8,-,-,.,ABHD4 confirm=-
O=C(O)Cn1cc(/C=C2\C(=O)NC(=O)N(Cc3ccco3)C2=O)c2ccccc21,-,-,-,27,-,-,
Cc1ccc(C(=O)NCCN2CCC3(CC2)C(=O)NCN3c2ccccc2)cc1,-,-,-,-,.,.,
N#Cc1ccc(NC(=S)N2Cc3ccc(Br)cc3-n3nncc3C2)cc1,-,-,-,-,.,.,
COc1ccc(-n2c(=S)[nH]c3ccc(C)cc3c2=O)cc1,-,-,32,-,-,.,ABHD4 confirm=-
O=C(NCCN1CCC2(CC1)C(=O)NCN2c1ccccc1)c1ccc(OC(F)(F)F)cc1,-,-,-,-,.,.,
CN1CCC(c2c[nH]c3ccc(O)cc23)CC1,-,-,-,-,-,.,
Cc1ccc(-c2nc(N3CCOCC3)s[n+]2-c2ccccc2)cc1,-,-,-,-,-,.,
COC(=O)C1=C(c2cccc(C#N)c2)C[C@@H]2CC[C@H]1N2C(=O)N1CCCCC1,-,-,-,-,-,.,
S=C(NCCc1ccccc1)N1Cc2cc(-c3ccccc3)ccc2-n2nncc2C1,-,22,-,-,.,.,BSA TAMRA ctr=-;TCR-CD3 conf=-
CC/C(=N\NC(=O)c1ccccc1)c1c(O)n(Cc2ccccc2)c(=O)[nH]c1=O,-,21,-,-,.,.,BSA TAMRA ctr=-;TCR-CD3 conf=-
S=P(NCCNP(=S)(N1CC1)N1CC1)(N1CC1)N1CC1,-,-,-,58,-,-,
Cc1[nH]c2ccc(OC(F)(F)F)cc2c1CCNCc1cccc([N+](=O)[O-])c1,-,-,-,-,-,.,
SMILES,SIAE inh,TCR-CD3 inh,mABHD4 FP,PRMT1 inh,HTRA1 inhibitor,PRMT1 inh conf,others
CCCCCCn1c(=O)c(C(=O)Nc2ncccc2O)c(O)c2ccccc21,-,26,-,-,-,.,BSA TAMRA ctr=-;TCR-CD3 conf=22
c1cc2c(cc1NC1=NCCO1)CCCC2,-,-,-,-,-,.,
C=CC12CN(C)C3C4COC(CC41)C1(C(=O)Nc4ccccc41)C32 (centres undefined),-,-,-,-,.,.,
O=C1CC23c4ccccc4N4C(=O)CC5OCC=C6CN1C2CC6C5C43 (centres undefined),-,-,-,-,-,.,
CCCCCn1c(=O)c(C(=O)Nc2ccccn2)c(O)c2ccccc21,-,-,-,-,-,.,
O=C(O)c1cccc2c1NC(c1cccc([N+](=O)[O-])c1)C1CC(Sc3ccccc3[N+](=O)[O-])C(Cl)C21 (centres undefined),-,-,30,23,-,.,ABHD4 confirm=55
FC(F)(F)c1ccc(-c2ccc3c(c2)CNCc2cnnn2-3)cc1,-,-,33.6,-,.,.,ABHD4 confirm=-
Nc1ccc(CCN2CCCC2)cc1,-,-,-,-,-,.,
CNC(=O)C[C@H]1CC[C@@H]2NC[C@H](O)COC[C@H]2O1,-,-,-,-,.,.,
Cc1ccc(OC(=O)N(C)C[C@@H]2OCc3cnnn3CCCC(=O)N([C@@H](C)CO)C[C@@H]2C)cc1,-,-,-,-,-,.,
CC(C)Oc1ccc(C2C(C#N)=C(N)Oc3c2c(=O)oc2ccccc32)cc1 (centres undefined),-,-,-,-,-,.,
COP(=O)(C(=O)Nc1ccccc1)C(CC(C)C)NC(=O)OCc1ccccc1 (centres undefined),-,.,-,-,.,.,
NN=C1C(Cl)=C(Cl)C(Cl)=C1Cl,-,23,-,26,-,-,BSA TAMRA ctr=-;TCR-CD3 conf=-
O=[N+]([O-])c1ccc(NCc2ccccc2)c2nonc12,37,66,53,168,.,159,BSA TAMRA ctr=99;TCR-CD3 conf=81;ABHD4 confirm=79;SIAE confirm=29
Brc1csc(N2CCNCC2)n1,-,.,-,-,.,.,
C#C[C@]1(O)CC[C@H]2[C@@H]3CCC4=CC(=O)CC[C@]4(C)[C@H]3CC[C@@]21C,-,20,-,-,-,.,BSA TAMRA ctr=-;TCR-CD3 conf=-
c1ccc(Cc2cnc(N3CCNCC3)nc2)cc1,-,-,-,45,.,-,
CC(=O)C1C(N2CC2)CC2C3CC=C4CC(O)CCC4(C)C3CCC21C (centres undefined),-,-,-,-,-,.,
O=c1[nH]c(=S)n(-c2ccc(Br)cc2)c(O)c1C=Nc1ccc(N2CCOCC2)cc1,-,-,-,-,-,.,
CC12CCC(O)CC1CCC1C2CCC2(C)C(C(=O)CO)CCC12 (centres undefined),-,-,-,-,.,.,
CC(C)(C)n1nnnc1C1CN=C(c2ccccc2)c2cc(Cl)ccc2N1 (centres undefined),-,.,-,-,.,.,
CN1CCC(c2c[nH]c3ccccc23)C1 (centres undefined),-,23,-,-,-,.,BSA TAMRA ctr=-;TCR-CD3 conf=-
O=C(N/N=C/c1c(O)n(CCc2ccccc2)c(=O)[nH]c1=O)c1ccccc1,-,37,-,-,.,.,BSA TAMRA ctr=-;TCR-CD3 conf=-
CC1CC(OP(O)(=S)c2ccc(N(C)C)cc2NC(=O)c2cccs2)CC(C)(C)C1 (centres undefined),-,-,41.4,-,-,.,ABHD4 confirm=50.0
O=C(N/N=C/c1c(O)n(Cc2ccco2)c(=O)[nH]c1=O)c1ccccc1O,-,41,31,-,-,.,BSA TAMRA ctr=-;TCR-CD3 conf=40;ABHD4 confirm=32
O=c1[nH]c2ccccc2n1C1CCN(C(c2cc3ccccc3o2)c2nnnn2Cc2ccccc2)CC1 (centres undefined),-,-,-,-,.,.,

# Screening results: PubChem BioAssay, The Scripps Research Institute Molecular Screening Center
